Results taken from ChEMBL document CHEMBL3588801, “Thiosemicarbazones as Aedes aegypti larvicidal” (Eur J Med Chem, 2015).
In brackets after ≈: the same amount, converted by molar mass. Several values for one entry are separate records, joined by “and”; a condition that tells them apart may be missing. Identical values can stand only once.

Tests used:
[1] = system: Aedes aegypti; experiment: Larvicidal activity against Aedes aegypti L4 stage larvae assessed as induction of larval mortality incubated for 48 hrs; format: functional; details: for LC50: Aedes aegypti, 48 h
Procedure, shortened: (§1)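 Adapted WHO larval test. Compound solubilized with Tween 80 co-solvent in distilled water as stock, then diluted. Fourth-instar A. aegypti larvae, 20 per beaker, in 20 mL test solution; four replicates per concentration, plus a compound-free negative control. Mortality scored after 48 h at 28 ± 2 °C, 70 ± 10 relative humidity (dead = no response to stimulus or failure to surface). LC50 from probit analysis.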

[2] = Cytotoxicity against BALB/c mouse splenocytes assessed as reduction in cell viability incubated for 24 hrs by beta-radiation counting based [3H]-thymidine incorporation assay; design: species or system Splenocyte
Procedure, shortened: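 BALB/c mouse splenocytes seeded at 6 × 10^5 cells/well in RPMI-1640 with 10% FBS and gentamycin; compound added in DMSO at six concentrations (1, 5, 10, 25, 50, 100) in triplicate; 24 h at 37 °C, 5% CO2; then 3H-thymidine pulse and beta counting. Viability as % incorporation versus solvent-only cells; saponin positive control; highest non-toxic concentration estimated.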

[3] = Lipophilicity log P of the compound; format: physicochemical; details: octanol/water
Procedure, shortened: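 Calculated rather than measured, alongside the B3LYP/6-311++G(d,p) dipole moment.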

[4] = molecular target: T1, Sterol carrier protein 2 (Aedes aegypti) (UniProt Q86PR3); experiment: (§2) Inhibition of NBD-cholesterol binding to recombinant Aedes aegypti SCP-2 protein by fluorescence based assay
T1 sequence (whole entry): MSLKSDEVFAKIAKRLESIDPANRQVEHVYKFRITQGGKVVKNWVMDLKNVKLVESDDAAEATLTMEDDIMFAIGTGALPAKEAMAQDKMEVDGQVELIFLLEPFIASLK
Procedure, shortened: (§3)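 Competition assay with purified recombinant AeSCP-2, NBD-cholesterol and compound at increasing concentrations, read as fluorescence intensity. Separate NBD-cholesterol plus compound wells served as background where the compound interfered with fluorescence. Net signal is NBD-cholesterol/SCP-2/compound fluorescence minus that background, plotted as dose-response.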

[5] = molecular target: T2, Sterol carrier protein 2 (Aedes aegypti, UniProt Q86PR3); experiment: as §2; procedure, shortened: as §3
T2 sequence (Q86PR3 whole entry): T1 sequence (whole entry)

[6] = system: Aedes aegypti; experiment: Larvicidal activity against Aedes aegypti; format: functional; procedure, shortened: as §1

Compound | log(1/LC50) [1] | LC50 [1] | MNTC at 24 h [2] [µM] | logP [3] | inhibition [4] | EC50 [5] [µM] | LC50 [6] [µg/mL]
NC(=S)N/N=C/C=C/c1ccccc1 | 3.86 | 28.4 µg/mL and 138 µM | < 4.87 | – | – | – | –
NC(=S)N/N=C/c1ccc(Cl)cc1 | 3.873 | 28.8 µg/mL and 135 µM | 23.3 | 2.63 | – | – | –
NC(=S)N/N=C/c1ccc(F)cc1 | 3.507 | 61.3 µg/mL and 311 µM | 25.4 | 2.18 | – | – | –
COc1ccc(OC/C=N/NC(N)=S)cc1 | 3.298 | 120 µg/mL and 503 µM | 20.9 | 2.09 | Dose-dependent effect | 0.6 | –
NC(=S)N/N=C/COc1ccccc1 | 3.268 | 113 µg/mL and 538 µM | 119 | 2.01 | – | – | –
NC(=S)N/N=C/c1ccc(O)cc1 | – | – | 5.12 | – | Dose-dependent effect | 5 | –
NC(=O)N/N=C/c1ccc(Cl)c(Cl)c1 | – | > 200 µg/mL and > 862 µM | > 431 | – | – | – | –
C/C(=N\NC(N)=S)C(C)Oc1ccc(Cl)c(Cl)c1 (stereo not drawn) | – | 3.95 µM | – | 4.87 | – | – | –
CC(C)CNC(=O)/C=C/C=C/CCCC/C=C/c1ccc2c(c1)OCO2 [RETROFRACTAMIDE B] | – | – | – | – | – | – | 0.1 (≈ 0.281 µM)
NC(=S)N/N=C/COc1ccc(Cl)cc1 | 4.046 | 21.9 µg/mL and 89.9 µM | 103 | 2.65 | – | – | –
NC(=O)N/N=C/c1ccc(F)cc1 | – | > 200 µg/mL and > 1.1 mM | > 55.1 | – | – | – | –
CCCCC/C=C/C=C/C(=O)NCC(C)C [PELLITORIN] | – | – | – | – | – | – | 0.92 (≈ 4.12 µM)
NC(=S)N/N=C/COc1ccc(Cl)c(Cl)c1 | 4.68 | 5.8 µg/mL and 20.9 µM | 89.8 | 3.3 | – | – | –
NC(=S)N/N=C/COc1cccc(Cl)c1 | 3.542 | 70 µg/mL and 287 µM | 103 | 2.65 | – | – | –
NC(=S)N/N=C/COc1ccc(Br)cc1 | 4.036 | 26.5 µg/mL and 92 µM | > 347 | 2.9 | – | – | –
CC(C)CNC(=O)/C=C/C=C/CC/C=C/c1ccc2c(c1)OCO2 [RETROFRACTAMIDE A] | – | – | – | – | – | – | 0.04 (≈ 0.122 µM)
NC(=S)N/N=C/c1ccc(Br)cc1 | 3.91 | 31.7 µg/mL and 123 µM | < 3.87 | 2.87 | – | – | –
NC(=S)N/N=C/COc1cccc(Cl)c1Cl | 4.154 | 19.5 µg/mL and 70.1 µM | 17.9 | 3.3 | – | – | –
CC(C)CNC(=O)/C=C/C=C/CCCCCC/C=C/c1ccc2c(c1)OCO2 [GUINEENSINE] | – | – | – | – | – | – | 0.89 (≈ 2.32 µM)
NC(=S)N/N=C/c1cccc(/C=N/NC(N)=S)c1 | – | > 200 µg/mL | – | – | – | – | –
N/C(S)=N/N=C/c1ccc(Cl)c(Cl)c1 | 4.157 | 17.3 µg/mL and 69.7 µM | 20.2 | 3.27 | – | – | –
